Assay results taken from article PMC3733255 (Clinical cancer research : an official journal of the …, 2012).

Assays:
U-87 MG glioblastoma = assay: Ex vivo NIRF imaging of sliced brains; type: in vivo, mouse; conditions: U-87 MG model, brain slices 48 hours after probe injection, mean±SEM
Outline: (§1)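 Test probe (1 nmol) injected via tail vein; controls were 1 nmol nonspecific RAD-peptide dye conjugate and a blocking mix (1 nmol probe plus 20 nmol unlabeled cRGD). Mice were killed at 48 h; whole brains were sliced coronally and imaged on Odyssey (800 nm channel, sensitivity 5, 21 μm resolution). Signal was background-subtracted and area-weighted, tumor vs corresponding normal brain; tumor confirmed by H&E.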

TS543 glioblastoma = assay: Ex vivo NIRF imaging of sliced brains; type: in vivo, mouse; conditions: TS543 model, brain slices 48 hours after probe injection, mean±SEM
Outline: as §1

RCAS-PDGF glioblastoma = assay: Ex vivo NIRF imaging of sliced brains; type: in vivo, mouse; conditions: RCAS-PDGF model, brain slices 48 hours after probe injection, mean±SEM
Outline: as §1

[1] = preclinical model; cited from earlier work

Molecule | T/N ratio ex vivo (area-normalized fluorescence-800, tumor vs normal brain) (U-87 MG glioblastoma) | T/N ratio ex vivo (area-normalized fluorescence-800, tumor vs normal brain) (TS543 glioblastoma) | T/N ratio ex vivo (area-normalized fluorescence-800, tumor vs normal brain) (RCAS-PDGF glioblastoma) | Toxicity [1]
IRDye 800CW-conjugated cyclic Arg-Ala-Asp-D-Phe-Lys (head to tail) [IRDye 800CW-RAD, IRDye 800CW-conjugated cyclic Arg-Ala-Asp-D-Phe-Lys peptide] | 10.5±1.0 | 11.6±1.0 | 11.6±1.1 | 
CC1(C)C(=CC=C2CCCC(C=CC3=[N+](CCCCCC(=O)[O-])c4ccc(S(=O)(=O)[O-])cc4C3(C)C)=C2Oc2ccc(S(=O)(=O)[O-])cc2)N(CCCCS(=O)(=O)[O-])c2ccc(S(=O)(=O)[O-])cc21.[Na+].[Na+].[Na+].[Na+] [IRDye 800CW] |  |  |  | good results
